The source of these data is ChEMBL document CHEMBL4665870, “RNA drug discovery: Conformational restriction enhances specific modulation of the T-box riboswitch function” (Bioorg Med Chem, 2020).

The source made the active and inactive calls. The calls are words filed in the database; no cut-off is given here.

Experiment [1] is described as follows: Inhibition of tRNA-induced Escherichia coli RNA polymerase mediated T-box riboswitch transcription readthrough assessed as riboswitch function in presence of RTprb and dsDNA at 100 uM by fluorescence-monitored in vitro transcription assay. The method, boiled down: (§1)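 In vitro transcription with 10 nM DNA template and 0.05 U/μL E. coli RNA polymerase sigma-saturated holoenzyme. Readout by 100 nM molecular beacon, with or without 30 nM tRNA and 100 μM ligand, at 28 °C. Readthrough = fluorescence at 6 h minus 0 min. Triplicates, unpaired t-test.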

Experiment [2] in a line: Inhibition of tRNA-induced Escherichia coli RNA polymerase mediated T-box riboswitch transcription readthrough assessed as overall transcription in presence of RTprb and dsDNA at 100 uM by fluorescence-monitored in vitro transcription assay. The method, boiled down: as §1
The nature of experiment [3]: Induction of tRNA-5'TAMRA-antiterminator RNA (unknown origin) complex disruption using fluorescently-labeled AM at 100 uM by fluorescence anisotropy monitored complex disruption assay. The method, boiled down: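 Fluorescence anisotropy of 100 nM 5′-TAMRA-AM with 2.5 μM tRNA and 100 μM ligand (n = 3). Controls were AM alone (r−) and AM plus tRNA (r+), run in replicate. Significance assessed by unpaired t-test.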

Experiment [4] relates to T-box riboswitch antiterminator RNA (Bacillus subtilis). In words: Binding affinity to 5'TAMRA antiterminator C11U RNA (unknown origin) assessed as structural changes by fluorescence-monitored ligand binding assay relative to bulge deletion AM.
Experiment [5] is described as follows: Binding affinity to 5'TAMRA-antiterminator RNA (unknown origin) assessed as structural changes by fluorescence-monitored ligand binding assay relative to bulge deletion AM.
Experiment [6] can be described thus: Effect on HEX-antiterminator RNA-DABCYL (unknown origin) thermal stability at 100 uM by measuring fluorescence by AriaMx Real-Time PCR system. In a few lines:
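100 nM fluorophore–quencher 5′-HEX-AM-3′-DABCYL with 100 μM ligand in 10 mM sodium phosphate, 0.01 mM EDTA, pH 6.5, 5% DMSO. Fluorescence read (ex 535 nm / em 555 nm) while heating 40–90 °C. Tm taken from the first derivative of the raw data.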

As for `O=C(Cc1ccccc1)OC[C@H]1OC(=O)N[C@@H]1CN1CCN(c2ccccc2)CC1`, the inhibition result in experiment [1] was “Active”. Also, the inhibition entry in experiment [2] is “inactive”.
Turning to `CC(=O)c1ccc(NC(=O)OC[C@H]2OC(=O)N[C@@H]2CN2CCN(c3ccccc3)CC2)cc1`, in experiment [1], the inhibition result is “Active”. Besides, the inhibition entry in experiment [2] is “inactive”.
As for `CC(=O)c1ccc(NC(=O)OC[C@@H]2OC(=O)N3CCc4c(-c5ccccc5)nnn4C[C@@H]23)cc1`, the Activity in experiment [3] is -20%. For the same molecule, the inhibition result in experiment [1] is “Active”. Further, the result in experiment [4] and in experiment [5] was Active. Further, the inhibition result in experiment [2] was “inactive”. Also, in experiment [6], the result was inactive.
For `CC(=O)c1ccc(NC(=O)OC[C@H]2OC(=O)N3CCc4c(-c5ccccc5)nnn4C[C@H]23)cc1`, in experiment [3], the Activity was -28%. For the same molecule, the inhibition result in experiment [1] is “Active”. For the same molecule, the outcome in experiment [4] and in experiment [5] was Active. Moreover, the inhibition result in experiment [2] is “inactive”. Moreover, in experiment [6], the outcome was inactive.
Consider `O=C(Cc1ccccc1)OC[C@@H]1OC(=O)N2CCc3c(-c4ccccc4)nnn3C[C@@H]12`, for which the outcome in experiment [3] and in experiment [6] was inactive. The inhibition entry in experiment [1] is “Active”. The result in experiment [4] and in experiment [5] was Active. Further, in experiment [2], the inhibition entry is “inactive”.
Turning to `CC(=O)c1ccc(NC(=O)OC[C@@H]2OC(=O)N[C@H]2CN2CCN(c3ccccc3)CC2)cc1`, the inhibition entry in experiment [1] was “Active”. For the same molecule, in experiment [2], the inhibition result was “inactive”.
As for `O=C(Cc1ccccc1)OC[C@@H]1OC(=O)N[C@H]1CN1CCN(c2ccccc2)CC1`, in experiment [1], the inhibition entry is “Active”. Also, the inhibition entry in experiment [2] was “inactive”.
In the case of `O=C(Cc1ccccc1)OC[C@H]1OC(=O)N2CCc3c(-c4ccccc4)nnn3C[C@H]12`, the result in experiment [3], in experiment [4] and in experiment [6] was inactive. In experiment [1], the inhibition entry was “Active”. Besides, in experiment [2], the inhibition entry was “inactive”. Further, the outcome in experiment [5] was Active.
